Legend:
Assay type in all cases: functional
[1] = Cytotoxicity against human colon cancer cells after 48 hrs; settings: Cancer cell lines
Summary of the method: (§1)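 NCI 60-line panel. Compounds were dissolved in DMSO and tested at five 10-fold dilutions, the highest 10^-4 M (10^-3 M where footnoted), over 48 h of incubation. The readouts were GI50, TGI and LC50 in μM, with the panel mean also given. Only compounds passing a 10^-5 M single-dose prescreen were tested; some were repeated and averaged over two experiments.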

[2] = Cytotoxicity against human NSCLC cells after 48 hrs; summary of the method: as §1
[3] = Cytotoxicity against human renal cancer cells after 48 hrs; settings: Cancer cell lines; summary of the method: as §1
[4] = Cytotoxicity against human ovarian cancer cells after 48 hrs; settings: Cancer cell lines; summary of the method: as §1
[5] = Cytotoxicity against human melanoma cells after 48 hrs; settings: Melanoma cell; summary of the method: as §1
[6] = Cytotoxicity against human leukemia cells after 48 hrs; settings: for GI50 / TGI: Leukemia cell; summary of the method: as §1
[7] = Cytotoxicity against human prostate cancer cells after 48 hrs; settings: Cancer cell lines; summary of the method: as §1
[8] = Cytotoxicity against human breast cancer cells after 48 hrs; settings: Cancer cell lines; summary of the method: as §1
[9] = Cytotoxicity against human CNS cancer cells after 48 hrs; settings: Cancer cell lines; summary of the method: as §1
[10] = read-out: LC50 (the source's name)

Structure (SMILES) | GI50 [1] [nM] | TGI [1] [µM] | GI50 [2] [nM] | TGI [2] [µM] | GI50 [3] [nM] | TGI [3] [µM] | GI50 [4] [µM] | TGI [4] [µM] | GI50 [5] [nM] | TGI [5] [µM] | GI50 [6] [nM] | TGI [6] [µM] | GI50 [7] [nM] | TGI [7] [µM] | GI50 [8] [nM] | TGI [8] [µM] | GI50 [9] [nM] | TGI [9] [µM] | also measured
COc1cc2c(/C=C3/C(=O)Nc4ccc(O)cc43)c(Cl)n(Cc3cc(OC)c(OC)c(OC)c3)c2cc1C | 2290 | 49 | 2400 | 32.4 | 2750 | 33.1 | 2.34 | 43.6 | 1450 | 11.5 | 1410 | 18.6 | 2290 | 50.1 | 1410 | 34.7 | 2040 | 34.7 | –
COc1cc2c(/C=C3/C(=O)Nc4cccc(Cl)c43)c(Cl)n(Cc3cc(OC)c(OC)c(OC)c3)c2cc1C | 2880 | 10 | 3240 | 12 | 3240 | 11.8 | 3.98 | 22.9 | 2880 | 8.91 | 2450 | 14.1 | 1910 | 5.13 | 2950 | 15.1 | 3020 | 12.6 | CC50 [1, 10]: 51.3 µM; LC50 [2]: 47.9 µM; LC50 [3]: 45.7 µM; LC50 [4]: 66.1 µM; LC50 [5]: 51.3 µM; LC50 (concentration giving 50% net cell kill) [6]: 51.3 µM; CC50 [7, 10]: 17.4 µM; CC50 [8, 10]: 61.7 µM; CC50 [9, 10]: 40.7 µM

Reference: ChEMBL document CHEMBL3232816, “Substituted E-3-(3-indolylmethylene)1,3-dihydroindol-2-ones with antiproliferative activity. Study of the effects on HL-60 leukemia cells” (2014)
